From ChEMBL document CHEMBL1156136, “Hypoxia-activated prodrugs: substituent effects on the properties of nitro seco-1,2,9,9a-tetrahydrocyclopropa[c]benz[e]indol-4-one (nitroCBI) prodrugs of DNA minor groove alkylating agents” (J Med Chem, 2009)
Active and inactive are the calls of the source. The calls are words filed in the database; no cut-off is given here.

What was measured:
[1] = tested on: A549; test: Cytotoxicity against human A549 cells in oxic condition after 4 hrs by sulforhodamine B assay; assay type: functional, cell-based; details: A549, 4 h
Method in brief: (§1)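 Log-phase monolayers exposed to drug for 4 h under aerobic (20% O2) or anoxic (<20 ppm O2) conditions, then sulforhodamine B staining 5 days later. IC50 interpolated as concentration lowering cell density to 50% of same-plate controls. HCR = IC50(oxic)/IC50(hypoxic), mean of intraexperiment ratios. A549 P450R line is a stable transfectant with 9-fold higher cytochrome c reduction rate than parent.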

[2] = tested on: SK-OV-3; test: Cytotoxicity against human SKOV3 cells in oxic condition after 4 hrs by sulforhodamine B assay; assay type: functional, cell-based; details: SK-OV-3, 4 h; method in brief: as §1
[3] = tested on: A549; test: Hypoxic cytotoxicity ratio, IC50 for oxic condition to IC50 for hypoxic condition in human A549 cells overexpressing human NADPH/cytochrome P450 oxidoreductase; assay type: functional; method in brief: as §1
[4] = tested on: PC-3; test: Cytotoxicity against human PC3 cells in hypoxic condition after 4 hrs by sulforhodamine B assay; assay type: functional, cell-based; details: PC-3, 4 h; method in brief: as §1
[5] = tested on: HT-29; test: Hypoxic cytotoxicity ratio, IC50 for human HT-29 cells in oxic condition to IC50 for human HT-29 cells in hypoxic condition by clonogenic assay; assay type: functional
[6] = tested on: SK-OV-3; test: Cytotoxicity against human SKOV3 cells in hypoxic condition after 4 hrs by sulforhodamine B assay; assay type: functional, cell-based; details: SK-OV-3, 4 h; method in brief: as §1
[7] = tested on: C-33-A; test: Cytotoxicity against human C33A cells in hypoxic condition after 4 hrs by sulforhodamine B assay; assay type: functional, cell-based; method in brief: as §1
[8] = tested on: A549; test: Cytotoxicity against human A549 cells in hypoxic condition after 4 hrs by sulforhodamine B assay; assay type: functional, cell-based; details: A549, 4 h; method in brief: as §1
[9] = tested on: SiHa; test: Hypoxic cytotoxicity ratio, IC50 for human SiHa cells in oxic condition to IC50 for human SiHa cells in hypoxic condition; assay type: functional; method in brief: as §1
[10] = Cytotoxicity against human H1299 cells in oxic condition after 4 hrs by sulforhodamine B assay; assay type: functional, cell-based; details: NCI-H1299, 4 h; method in brief: as §1
[11] = tested on: A-375; test: Cytotoxicity against human A375 cells in hypoxic condition after 4 hrs by sulforhodamine B assay; assay type: functional, cell-based; details: A-375, 4 h; method in brief: as §1
[12] = tested on: SiHa; test: Cytotoxicity against human SiHa cells in oxic condition after 4 hrs by sulforhodamine B assay; assay type: functional, cell-based; method in brief: as §1
[13] = tested on: SiHa; test: Antitumor activity against human SiHa tumor bearing mouse assessed as cell kill at 42 umol/kg, iv; assay type: functional
Method in brief: (§2)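 SiHa xenografts grown subcutaneously (10⁷ cultured cells) in female homozygous nude CD1-Foxn1nu/nu mice, randomised at mean tumour diameter 8-10 mm. Single iv tail-vein dose, 42 μmol/kg, in 5% DMSO/20% PEG-400/75% lactate buffer pH 4.0. Given alone or 5 min after 15 Gy irradiation. Tumours excised 18 h later, enzymatically dissociated, clonogenic survivors per gram counted. Groups of 3-5 mice; ANOVA with Holm-Sidak on log data.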

[14] = tested on: HT-29; test: Cytotoxicity against human HT-29 cells in oxic condition after 4 hrs by sulforhodamine B assay; assay type: functional, cell-based; details: HT-29, 4 h; method in brief: as §1
[15] = tested on: PC-3; test: Cytotoxicity against human PC3 cells in oxic condition after 4 hrs by sulforhodamine B assay; assay type: functional, cell-based; details: PC-3, 4 h; method in brief: as §1
[16] = tested on: HCT-116; test: Hypoxic cytotoxicity ratio, IC50 for human HCT116 cells in oxic condition to IC50 for human HCT116 cells in hypoxic condition; assay type: functional; method in brief: as §1
[17] = tested on: HT-29; test: Hypoxic cytotoxicity ratio, IC50 for human HT-29 cells in oxic condition to IC50 for human HT-29 cells in hypoxic condition; assay type: functional; method in brief: as §1
[18] = tested on: SK-OV-3; test: Hypoxic cytotoxicity ratio, IC50 for human SKOV3 cells in oxic condition to IC50 for human SKOV3 cells in hypoxic condition; assay type: functional; method in brief: as §1
[19] = tested on: A549; test: Hypoxic cytotoxicity ratio, IC50 for human A549 cells in oxic condition to IC50 for human A549 cells in hypoxic condition; assay type: functional; method in brief: as §1
[20] = tested on: HCT-116; test: Cytotoxicity against human HCT116 cells in oxic condition after 4 hrs by sulforhodamine B assay; assay type: functional, cell-based; details: HCT-116, 4 h; method in brief: as §1
[21] = tested on: A549; test: Cytotoxicity against human A549 cells overexpressing human NADPH/cytochrome P450 oxidoreductase in oxic condition after 4 hrs by sulforhodamine B assay; assay type: functional, cell-based; details: A549, 4 h; method in brief: as §1
[22] = tested on: HCT-116; test: Cytotoxicity against human HCT116 cells in hypoxic condition after 4 hrs by sulforhodamine B assay; assay type: functional, cell-based; details: HCT-116, 4 h; method in brief: as §1
[23] = tested on: HT-29; test: Cytotoxicity against human HT-29 cells assessed as surviving fraction in oxic condition at 30 uM by clonogenic assay; assay type: functional
Method in brief: (§3)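 Clonogenic assay on single-cell suspensions from dissociated HT29 spheroids, about 1 × 10⁶ cells/mL. Drug exposure 4 h at 37 °C under 5% CO2 in O2 or in N2. Colonies grown 14 days, methylene blue stained, >50 cells counted. Surviving fraction = PE(treated)/PE(control); C10 is the concentration giving 10% survival, from the fitted curve.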

[24] = Cytotoxicity against human H1299 cells in hypoxic condition after 4 hrs by sulforhodamine B assay; assay type: functional, cell-based; details: NCI-H1299, 4 h; method in brief: as §1
[25] = tested on: A-375; test: Cytotoxicity against human A375 cells in oxic condition after 4 hrs by sulforhodamine B assay; assay type: functional, cell-based; details: A-375, 4 h; method in brief: as §1
[26] = tested on: C-33-A; test: Hypoxic cytotoxicity ratio, IC50 for human C33A cells in oxic condition to IC50 for human C33A cells in hypoxic condition; assay type: functional; method in brief: as §1
[27] = tested on: HT-29; test: Cytotoxicity against human HT-29 cells in hypoxic condition after 4 hrs by sulforhodamine B assay; assay type: functional, cell-based; details: HT-29, 4 h; method in brief: as §1
[28] = tested on: NCI-H460; test: Cytotoxicity against human H460 cells in hypoxic condition after 4 hrs by sulforhodamine B assay; assay type: functional, cell-based; details: NCI-H460, 4 h; method in brief: as §1
[29] = tested on: NCI-H460; test: Hypoxic cytotoxicity ratio, IC50 for human H460 cells in oxic condition to IC50 for human H460 cells in hypoxic condition; assay type: functional; method in brief: as §1
[30] = tested on: SiHa; test: Antitumor activity against human SiHa tumor bearing mouse assessed as log reduction of cell kill at 42 umol/kg, iv irradiated 5 mins before 15 Gy dose by cologenic assay; assay type: functional; method in brief: as §2
[31] = tested on: NCI-H460; test: Cytotoxicity against human H460 cells in oxic condition after 4 hrs by sulforhodamine B assay; assay type: functional, cell-based; details: NCI-H460, 4 h; method in brief: as §1
[32] = Hypoxic cytotoxicity ratio, IC50 for human H1299 cells in oxic condition to IC50 for human H1299 cells in hypoxic condition; assay type: functional, NCI-H1299; method in brief: as §1
[33] = tested on: HT-29; test: Cytotoxicity against human HT-29 cells assessed as cell kill in hypoxic condition by clonogenic assay; assay type: functional; method in brief: as §3
[34] = tested on: A549; test: Cytotoxicity against human A549 cells overexpressing human NADPH/cytochrome P450 oxidoreductase in hypoxic condition after 4 hrs by sulforhodamine B assay; assay type: functional, cell-based; details: A549, 4 h; method in brief: as §1
[35] = tested on: Mus musculus; test: Toxicity in mouse at 100 umol/kg, ip; assay type: organism-based; details: in vivo
[36] = tested on: SiHa; test: Cytotoxicity against human SiHa cells in hypoxic condition after 4 hrs by sulforhodamine B assay; assay type: functional, cell-based; method in brief: as §1
[37] = tested on: C-33-A; test: Cytotoxicity against human C33A cells in oxic condition after 4 hrs by sulforhodamine B assay; assay type: functional, cell-based; method in brief: as §1
[38] = tested on: A-375; test: Hypoxic cytotoxicity ratio, IC50 for human A375 cells in oxic condition to IC50 for human A375 cells in hypoxic condition; assay type: functional; method in brief: as §1
[39] = tested on: PC-3; test: Hypoxic cytotoxicity ratio, IC50 for human PC3 cells in oxic condition to IC50 for human PC3 cells in hypoxic condition; assay type: functional; method in brief: as §1

SMILES: CN(C)CCOc1ccc2[nH]c(C(=O)N3CC(CCl)c4c3cc([N+](=O)[O-])c3cc(S(N)(=O)=O)ccc43)cc2c1 (centres undefined)
- IC50 [1]: 950 nM
- IC50 [2]: 6900 nM
- Ratio IC50 [3]: 140
- IC50 [4]: 37 nM
- Ratio IC50 [5]: 125
- IC50 [6]: 0.028 nM
- IC50 [7]: 3 nM
- IC50 [8]: 35 nM
- Ratio IC50 [9]: 71
- IC50 [10]: 6300 nM
- IC50 [11]: 150 nM
- IC50 [12]: 1700 nM
- Activity [13]: inactive
- IC50 [14]: 4600 nM
- IC50 [15]: 2900 nM
- Ratio IC50 [16]: 110
- Ratio IC50 [17]: 330
- Ratio IC50 [18]: 275
- Ratio IC50 [19]: 30
- IC50 [20]: 1700 nM
- IC50 [21]: 860 nM
- IC50 [22]: 15 nM
- Activity [23]: >10%
- IC50 [24]: 110 nM
- IC50 [25]: 2900 nM
- Ratio IC50 [26]: 240
- IC50 [27]: 0.018 nM
- IC50 [28]: 110 nM
- Ratio IC50 [29]: 36
- Activity [30]: 2.7
- IC50 [31]: 3800 nM
- Ratio IC50 [32]: 180
- C10 [33]: 0.4 µM
- IC50 [34]: 6 nM
- Activity [35]: Non-toxic
- IC50 [36]: 34 nM
- IC50 [37]: 500 nM
- Ratio IC50 [38]: 19
- Ratio IC50 [39]: 180
